# Legend:
# Rattus norvegicus [1] = test: Distribution of radioactivity of radiolabeled compound in blood of female rats 5 minutes after intravenous administration; format: ADME, organism-based; settings: in vivo
# Rattus norvegicus [2] = test: Distribution of radioactivity of radiolabeled compound in heart of female rats 30 minutes after intravenous administration; format: ADME, organism-based; settings: in vivo, 0.5 h
# Rattus norvegicus [3] = test: Distribution of radioactivity of radiolabeled compound in blood of female rats 30 minutes after intravenous administration; format: ADME, organism-based; settings: in vivo, 0.5 h
# Rattus norvegicus [4] = test: Distribution of radioactivity of radiolabeled compound in heart of female rats 5 minutes after intravenous administration; format: ADME, organism-based; settings: in vivo
# Rattus norvegicus [5] = test: Distribution of radioactivity of radiolabeled compound in kidney of female rats 30 minutes after intravenous administration; format: ADME, organism-based; settings: in vivo, 0.5 h
# Rattus norvegicus [6] = test: Distribution of radioactivity of radiolabeled compound in kidney of female rats 5 minutes after intravenous administration; format: ADME, organism-based; settings: in vivo
# Rattus norvegicus [7] = test: Distribution of radioactivity of radiolabeled compound in liver of female rats 30 minutes after intravenous administration; format: ADME, organism-based; settings: in vivo, 0.5 h
# Rattus norvegicus [8] = test: Distribution of radioactivity of radiolabeled compound in liver of female rats 5 minutes after intravenous administration; format: ADME, organism-based; settings: in vivo
# Rattus norvegicus [9] = test: Distribution of radioactivity of radiolabeled compound in lung of female rats 30 minutes after intravenous administration; format: ADME, organism-based; settings: in vivo, 0.5 h
# Rattus norvegicus [10] = test: Distribution of radioactivity of radiolabeled compound in lung of female rats 5 minutes after intravenous administration; format: ADME, organism-based; settings: in vivo
# Rattus norvegicus [11] = test: Percentage […]/CH3OH extract of the radiolabeled compound in rat liver 30 minutes after iv administration; format: functional
# Summary of the method: (§1)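 Liver and plasma were taken at 5 or 30 min. Plasma was extracted by a modified Folch procedure, and liver was homogenized and extracted. Extracts were run on TLC in hexane/ethyl acetate (5:2) for esters or THF/hexane (1:1) for acids, with unlabeled compound as reference. Plates were cut into 1-cm strips and counted. Values are percent ± SEM, n = 3-5.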
# Rattus norvegicus [12] = test: Percentage […]/CH3OH extract of the radiolabeled compound in rat liver 5 minutes after iv administration; format: functional; summary of the method: as §1
# Rattus norvegicus [13] = test: Percentage […]/CH3OH extract of the radiolabeled compound in rat plasma 30 minutes after iv administration; format: functional; summary of the method: as §1
# Rattus norvegicus [14] = test: Percentage […]/CH3OH extract of the radiolabeled compound in rat plasma 5 minutes after iv administration; format: functional; summary of the method: as §1
# Rattus norvegicus [15] = test: Polyacrylamide Gel Electrophoresis (PAGE) analysis of rat plasma 30 minutes after intravenous administration of radiolabeled compound concentration of stacking gel; format: functional, organism-based
# Summary of the method: (§2)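 Gels were sectioned and counted in a γ counter. Radioactivity in each band (stacking gel, LDL, HDL, albumin, below albumin) is expressed as a percentage of the total radioactivity applied to the gel, ± SEM, n = 3-5.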
# Rattus norvegicus [16] = test: Polyacrylamide Gel Electrophoresis (PAGE) analysis of rat plasma 30 min after intravenous administration of radiolabeled compound in low-density lipoprotein; format: functional, organism-based; summary of the method: as §2
# Rattus norvegicus [17] = test: Polyacrylamide Gel Electrophoresis (PAGE) analysis of rat plasma 5 minutes after intravenous administration of radiolabeled compound (below albumin ); format: functional, organism-based
# Summary of the method: (§3)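 ¹²⁵I-labeled compound, radioiodinated by exchange in a pivalic acid melt, solubilized in normal saline with Tween 20 and given iv to adult female Sprague–Dawley rats (200–250 g), 5–30 μCi/animal, 3–4 rats per time point. Plasma was run on polyacrylamide gels. Gels were sectioned and gamma counted. Radioactivity per band (stacking gel, LDL, HDL, albumin, below albumin) is given as % of total applied; mean ± SEM, n = 3-5.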
# Rattus norvegicus [18] = test: Polyacrylamide Gel Electrophoresis (PAGE) analysis of rat plasma 5 minutes after intravenous administration of radiolabeled compound (below albumin); format: functional, organism-based; summary of the method: as §3
# Rattus norvegicus [19] = test: Polyacrylamide Gel Electrophoresis (PAGE) analysis of rat plasma 5 minutes after intravenous administration of radiolabeled compound in high density lipoprotein; format: functional, organism-based; summary of the method: as §3
# Rattus norvegicus [20] = test: Polyacrylamide Gel Electrophoresis (PAGE) analysis of rat plasma 5 minutes after intravenous administration of radiolabeled compound in stacking gel; format: functional, organism-based; summary of the method: as §3
# Rattus norvegicus [21] = test: Polyacrylamide Gel Electrophoresis (PAGE) analysis of rat plasma 5 min after intravenous administration of radiolabeled compound in albumin; format: functional, organism-based; summary of the method: as §2
# Rattus norvegicus [22] = test: Polyacrylamide Gel Electrophoresis (PAGE) analysis of rat plasma 5 min after intravenous administration of radiolabeled compound in low-density lipoprotein; format: functional, organism-based; summary of the method: as §3
# Rattus norvegicus [23] = test: Polyacrylamide Gel Electrophoresis (PAGE) analysis of rat plasma 30 min after intravenous administration of radiolabeled compound at concentration of high density; format: functional, organism-based; summary of the method: as §2
# Rattus norvegicus [24] = test: Polyacrylamide Gel Electrophoresis (PAGE) analysis of rat plasma 30 min after intravenous administration of radiolabeled compound in albumin; format: functional, organism-based; summary of the method: as §2
# Rattus norvegicus [25] = test: Percentage parent compound in rat liver 30 minutes after iv administration of the radiolabeled compound by thin-layer chromatography; format: functional; summary of the method: as §1
# Rattus norvegicus [26] = test: Percentage parent compound in rat liver 5 minutes after iv administration of the radiolabeled compound by thin-layer chromatography; format: functional; summary of the method: as §1
# Rattus norvegicus [27] = test: Percentage parent compound in rat plasma 30 minutes after iv administration of the radiolabeled compound by thin-layer chromatography; format: functional; summary of the method: as §1
# Rattus norvegicus [28] = test: Percentage parent compound in rat plasma 5 minutes after iv administration of the radiolabeled compound by thin-layer chromatography; format: functional; summary of the method: as §1
# Rattus norvegicus [29] = test: Polyacrylamide Gel Electrophoresis (PAGE) analysis of rat plasma 30 minutes after intravenous administration of radiolabeled compound (below albumin); format: functional, organism-based; summary of the method: as §2
# Rattus norvegicus [30] = test: Polyacrylamide Gel Electrophoresis (PAGE) analysis of rat plasma 30 minutes after intravenous administration of radiolabeled compound concentration in stacking gel; format: functional, organism-based; summary of the method: as §2
# Rattus norvegicus [31] = test: Polyacrylamide Gel Electrophoresis (PAGE) analysis of rat plasma 30 minutes after intravenous administration of radiolabeled compound in high density lipoprotein; format: functional, organism-based; summary of the method: as §2
# Rattus norvegicus [32] = test: Polyacrylamide Gel Electrophoresis (PAGE) analysis of rat plasma 30 minutes after intravenous administration of radiolabeled compound in low-density lipoprotein; format: functional, organism-based; summary of the method: as §2
# Rattus norvegicus [33] = test: Polyacrylamide Gel Electrophoresis (PAGE) analysis of rat plasma 5 minutes after intravenous administration of radiolabeled compound in low-density lipoprotein; format: functional, organism-based; summary of the method: as §3
# Rattus norvegicus [34] = test: Polyacrylamide Gel Electrophoresis (PAGE) analysis of rat plasma 30 min after intravenous administration of radiolabeled compound ( below albumin); format: functional, organism-based; summary of the method: as §2
# Rattus norvegicus [35] = test: Polyacrylamide Gel Electrophoresis (PAGE) analysis of rat plasma 30 min after intravenous administration of radiolabeled compound in low density lipoprotein; format: functional, organism-based; summary of the method: as §2
# Rattus norvegicus [36] = test: Polyacrylamide Gel Electrophoresis (PAGE) analysis of rat plasma 5 minutes after intravenous administration of radiolabeled compound at in high density lipoprotein; format: functional, organism-based; summary of the method: as §3
# Rattus norvegicus [37] = test: Polyacrylamide Gel Electrophoresis (PAGE) analysis of rat plasma 5 minutes after intravenous administration of radiolabeled in stacking gel; format: functional, organism-based; summary of the method: as §3
# Rattus norvegicus [38] = test: Polyacrylamide Gel Electrophoresis (PAGE) analysis of rat plasma 30 min after intravenous administration of radiolabeled compound at in high density; format: functional, organism-based; summary of the method: as §2
# Rattus norvegicus [39] = test: Polyacrylamide Gel Electrophoresis (PAGE) analysis of rat plasma 5 min after intravenous administration of radiolabeled compound concentration of albumin; format: functional, organism-based; summary of the method: as §2
Dose (Rattus norvegicus [1]) [%],Dose (Rattus norvegicus [2]) [%],Dose (Rattus norvegicus [3]) [%],Dose (Rattus norvegicus [4]) [%],Dose (Rattus norvegicus [5]) [%],Dose (Rattus norvegicus [6]) [%],Dose (Rattus norvegicus [7]) [%],Dose (Rattus norvegicus [8]) [%],Dose (Rattus norvegicus [9]) [%],Dose (Rattus norvegicus [10]) [%],Structure (SMILES),Activity (Rattus norvegicus [11]) [%],Activity (Rattus norvegicus [12]) [%],Activity (Rattus norvegicus [13]) [%],Activity (Rattus norvegicus [14]) [%],Concentration (Rattus norvegicus [17]),Concentration (Rattus norvegicus [19]),Concentration (Rattus norvegicus [20]) [%],Concentration (Rattus norvegicus [21]),Concentration (Rattus norvegicus [24]),Concentration (Rattus norvegicus [33]) [%],further results
6.04,1.92,3.73,0.6,0.65,0.65,4.6,2.16,0.97,1.15,CCCCCCCCCCCCCCCC(=O)OCC(COC(=O)CCCCCCCCCCCCCCC)OC(=O)C(CC)Cc1c(I)cc(I)c(N)c1I (configuration not stated),79.7,84.4,92.2,85.7,3,52.6,4.6,4.4,5.4,,Concentration (Rattus norvegicus [15]): 7.1; Concentration (Rattus norvegicus [16]): 27.5; Concentration (Rattus norvegicus [18]): 3; Concentration (Rattus norvegicus [22]): 35.1; Concentration (Rattus norvegicus [23]): 54.1
6.23,0.68,6.5,0.63,0.87,0.93,4,2.96,1.34,1.41,CCCCCCCCCCCCCCCC(=O)OCC(COC(=O)CCCCCCCCCCCCCCC)OC(=O)Cc1c(I)cc(I)c(N)c1I,83.1,91.2,81.5,89.4,3.2,50.5,9,3.3,1.9,34,Activity (Rattus norvegicus [25]): 89%; Activity (Rattus norvegicus [26]): 91.7%; Activity (Rattus norvegicus [27]): 91.9%; Activity (Rattus norvegicus [28]): 97.7%; Concentration (Rattus norvegicus [29]): 0.5; Concentration (Rattus norvegicus [30]): 3%; Concentration (Rattus norvegicus [31]): 53.4%; Concentration (Rattus norvegicus [32]): 41.2%
5.44,0.72,2.41,1.09,5.82,4.62,0.5,0.87,1.07,1.49,Nc1c(I)cc(I)c(CC(=O)O)c1I,,,,,5.5,,1.7,,83.6,1,Concentration (Rattus norvegicus [34]): 7; Concentration (Rattus norvegicus [35]): 0.4; Concentration (Rattus norvegicus [36]): 15.8%; Concentration (Rattus norvegicus [37]): 1.7%; Concentration (Rattus norvegicus [38]): 7.3%; Concentration (Rattus norvegicus [39]): 76

# From ChEMBL document CHEMBL1123430, “Potential tumor- or organ-imaging agents. 26. Polyiodinated 2-substituted triacylglycerols as hepatographic agents” (J Med Chem, 1986)
